In the RNAGym collection of RNA variant scans (doi:10.1126/science.aae0568):
This sample holds only a part of the variants without activity.

B1: tRNA (parent)
chain: GUUCCGUUGGCGUAAUGGUAACGCGUCUCCCUCCUAAGGAGAAGACUGCGGGUUCGAGUCCCGUACGGAACG

Variants of: B1
Assay: yeast fitness relative to wild type (ratio to wild type); higher = fitter; tRNA-Arg(CCU), competitive growth, 37 C, YPD
How it was run: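 Variants of the tRNA-Arg(CCU) gene were chemically synthesised with a 3% per-site mutation rate across 69 sites and placed at the native genomic locus in Saccharomyces cerevisiae. Six parallel replicates of the pooled strains were competed in YPD at 37°C for 24 hours, and gene amplicons from the start and end populations were read by 100-nucleotide paired-end sequencing. Darwinian fitness relative to wild type was derived from changes in genotype frequencies. Genotypes required ≥ 100 starting reads, and estimates < 0.5 were set to 0.5.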

**Q.** For GUUCCGUUGGCGUAAUGGUAACGCGUCUCCCCCUCAAGGAGAAGGCUGCGGGUACGAGUCCCGUACGGAACG [U32C C34U U35C A45G U54A], which yeast fitness is on record?
**A.** The yeast fitness was no more than 0.5.

**Q.** For GUUCCGUUGGCGUAAUGGUAACGCGUCUCCCCCCUAAGGAGAAGAGUGCGGGUUCGAGUCCCGUACGGAACG [U32C C46G], which yeast fitness is on record?
**A.** Its yeast fitness is 0.865.

**Q.** For GUUCCGUUGGCGUAAUGGUAACGCGUCUCCCCCCUAAGGAGAAGAGUGCGGGUUCGUGUCCCGUACGGAACG [U32C C46G A57U], which yeast fitness is on record?
**A.** Its yeast fitness is 0.673.

**Q.** For GUUCCGUUGGCGUAAUGGUAACGCGUCUCCCCCCUAAGGAGAAGAGUGCGGGUUCGAGUCCCGUGCGGAACG [U32C C46G A65G], which yeast fitness is on record?
**A.** The yeast fitness was 0.917.

**Q.** For GUUCCGUUGGCGUAAUGGUAACGCGUCUCCCCCCUAAGGAGAAGAGUGCGGGUUCGAGUCGCGUACGGAACG [U32C C46G C61G], which yeast fitness is on record?
**A.** The yeast fitness was 0.587.

**Q.** For GUUCCGUUGGCGUAAUGGUAACGCGUCUCCCCCCUAAGGAGAAGAGUGCGGGUUCCAGUCCCGUACGGAACG [U32C C46G G56C], which yeast fitness is on record?
**A.** The yeast fitness was no more than 0.5.

**Q.** With GUUCCGUUGGCGUAAUGGUAACGCGUCUCCCCCCUAAGGAGAAGAUUGCGCGUUCGAGUCCUGUACGGAACG [U32C C46U G51C C62U] as the variant, how does the yeast fitness read?
**A.** The yeast fitness was no more than 0.5.

**Q.** For GUUCCGUUGGCGUAAUGGUAACGCGUCUCCCCCCUAAGGAGAAGACUGUGGGUUCGAGUCCCGUACGGAACG [U32C C49U], which yeast fitness is on record?
**A.** Its yeast fitness is 0.971.

**Q.** For GUUCCGUUGGCGUAAUGGUAACGCGUCUCCCCCCUAAGGAGAAGACUGUGGGUUCGCGUCCCGUACGGAACG [U32C C49U A57C], which yeast fitness is on record?
**A.** The yeast fitness was 0.654.

**Q.** Which yeast fitness does the source give for GUUCCGUUGGCGUAAUGGUAACGCGUCUCCCCCCUAAGGAGAAGACUGCGGGUUGGAGUCCCGUACGGAACG [U32C C55G] here?
**A.** The yeast fitness was 0.629.

**Q.** With GUUCCGUUGGCGUAAUGGUAACGCGUCUCCCCCCUAAGGAGAAGACUGCGGGUUUGCGUCCCGUACAGAACG [U32C C55U A57C G67A] as the variant, how does the yeast fitness read?
**A.** The yeast fitness was 0.638.

**Q.** Which yeast fitness does the source give for GUUCCGUUGGCGUAAUGGUAACGCGUCUCCCCCCUAAGGAGAAGACUGCGGGUUUGGGUCCCGUACGGAACG [U32C C55U A57G] here?
**A.** The yeast fitness was 0.555.

**Q.** Which yeast fitness does the source give for GUUCCGUUGGCGUAAUGGUAACGCGUCUCCCCCCUAAGGAGAAGACUGCGGGUUUGAGUCCCGUACGGUACG [U32C C55U A69U] here?
**A.** The yeast fitness was 0.55.

**Q.** With GUUCCGUUGGCGUAAUGGUAACGCGUCUCCCCCCUAAGGAGAAGACUGCGGGUUUGAGUCCCGUACAGAACG [U32C C55U G67A] as the variant, how does the yeast fitness read?
**A.** Its yeast fitness is no more than 0.5.

**Q.** For GUUCCGUUGGCGUAAUGGUAACGCGUCUCCCCCCUAAGGAGAAGACUGCGGGUUCGAGUACCGUACGGAACG [U32C C60A], which yeast fitness is on record?
**A.** Its yeast fitness is 0.645.

**Q.** For GUUCCGUUGGCGUAAUGGUAACGCGUCUCCCCCCUAAGGAGAAGACUGCGGGUUCGAGUGCCGUUCGGAACG [U32C C60G A65U], which yeast fitness is on record?
**A.** The yeast fitness was no more than 0.5.

**Q.** With GUUCCGUUGGCGUAAUGGUAACGCGUCUCCCCCCUAAGGAGAAGACUGCGGGUUCGAGUGCCGUACGGUACG [U32C C60G A69U] as the variant, how does the yeast fitness read?
**A.** Its yeast fitness is no more than 0.5.

**Q.** For GUUCCGUUGGCGUAAUGGUAACGCGUCUCCCCCCUAAGGAGAAGACUGCGGGUUCGAGUGCGGUACGGAACG [U32C C60G C62G], which yeast fitness is on record?
**A.** The yeast fitness was no more than 0.5.

**Q.** With GUUCCGUUGGCGUAAUGGUAACGCGUCUCCCCCCUAAGGAGAAGACUGCGGGUUCGAGUGCCGUAUGGAUCG [U32C C60G C66U A70U] as the variant, how does the yeast fitness read?
**A.** Its yeast fitness is no more than 0.5.

**Q.** Which yeast fitness does the source give for GUUCCGUUGGCGUAAUGGUAACGCGUCUCCCCCCUAAGGAGAAGACUGCGGGUUCGAGUUCCGUACGGAACG [U32C C60U] here?
**A.** Its yeast fitness is 0.642.

**Q.** For GUUCCGUUGGCGUAAUGGUAACGCGUCUCCCCCCUAAGGAGAAGACUGCGGGUUCGAGUCGCGUACGGAACG [U32C C61G], which yeast fitness is on record?
**A.** The yeast fitness was 0.702.

**Q.** For GUUCCGUUGGCGUAAUGGUAACGCGUCUCCCCCCUAAGGAGAAGACUGCGGGUUCGAGUCUCGUACGGAACG [U32C C61U], which yeast fitness is on record?
**A.** The yeast fitness was 0.987.

**Q.** With GUUCCGUUGGCGUAAUGGUAACGCGUCUCCCCCCUAAGGAGAAGACUGCGGGUUCGAGUCUCGUACGAAACG [U32C C61U G68A] as the variant, how does the yeast fitness read?
**A.** The yeast fitness was 0.586.

**Q.** With GUUCCGUUGGCGUAAUGGUAACGCGUCUCCCCCCUAAGGAGAAGACUGCGGGUUCGAGUCCAGUACGGAACG [U32C C62A] as the variant, how does the yeast fitness read?
**A.** The yeast fitness was 0.727.

**Q.** With GUUCCGUUGGCGUAAUGGUAACGCGUCUCCCCCCUAAGGAGAAGACUGCGGGUUCGAGUCCGGUACGGAACG [U32C C62G] as the variant, how does the yeast fitness read?
**A.** The yeast fitness was 0.796.

**Q.** For GUUCCGUUGGCGUAAUGGUAACGCGUCUCCCCCCUAAGGAGAAGACUGCGGGUUCGAGUCCUGUACGGAACG [U32C C62U], which yeast fitness is on record?
**A.** Its yeast fitness is 1.02.

**Q.** With GUUCCGUUGGCGUAAUGGUAACGCGUCUCCCCCCUAAGGAGAAGACUGCGGGUUCGAGUCCUGUACGGCACG [U32C C62U A69C] as the variant, how does the yeast fitness read?
**A.** The yeast fitness was 1.15.

**Q.** With GUUCCGUUGGCGUAAUGGUAACGCGUCUCCCCCCUAAGGAGAAGACUGCGGGUUCGAGUCCUGUAGGGAACG [U32C C62U C66G] as the variant, how does the yeast fitness read?
**A.** Its yeast fitness is no more than 0.5.

**Q.** With GUUCCGUUGGCGUAAUGGUAACGCGUCUCCCCCCUAAGGAGAAGACUGCGGGUUCGAGUCCCGUAGGGAUCG [U32C C66G A70U] as the variant, how does the yeast fitness read?
**A.** The yeast fitness was 0.811.

**Q.** For GUUCCGUUGGCGUAAUGGUAACGCGUCUCCCCCCUAAGGAGAAGACUGCGGGUUCGAGUCCCGUAUGGAACG [U32C C66U], which yeast fitness is on record?
**A.** Its yeast fitness is 0.966.

**Q.** Which yeast fitness does the source give for GUUCCGUUGGCGUAAUGGUAACGCGUCUCCCCCCUAAGGAGAAGACUGCGGGUUCGAGUCCCGUAUGCAACG [U32C C66U G68C] here?
**A.** Its yeast fitness is 0.554.

**Q.** For GUUCCGUUGGCGUAAUGGUAACGCGUCUCCCCCCUAACGAGAAGACUGCGGGUUCGAGUCCCGUACGGAACG [U32C G38C], which yeast fitness is on record?
**A.** The yeast fitness was 0.742.

**Q.** With GUUCCGUUGGCGUAAUGGUAACGCGUCUCCCCCCUAACGACAAGACUGCGGGUUCGAGUCCCGUGCGGAACG [U32C G38C G41C A65G] as the variant, how does the yeast fitness read?
**A.** The yeast fitness was no more than 0.5.

**Q.** Which yeast fitness does the source give for GUUCCGUUGGCGUAAUGGUAACGCGUCUCCCCCCUAAGAUGAAGACUGCGGGUUCGAGUCCCCUACGGAACG [U32C G39A A40U G63C] here?
**A.** Its yeast fitness is no more than 0.5.

**Q.** For GUUCCGUUGGCGUAAUGGUAACGCGUCUCCCCCCUAAGCAGAAGACUGCGGGUUUGAGUCCCGUACGGAACG [U32C G39C C55U], which yeast fitness is on record?
**A.** The yeast fitness was no more than 0.5.

**Q.** Which yeast fitness does the source give for GUUCCGUUGGCGUAAUGGUAACGCGUCUCCCCCCUAAGCAGAAGACUGCGGGUUCGAGUCUCGUACGGAACG [U32C G39C C61U] here?
**A.** The yeast fitness was no more than 0.5.

**Q.** Which yeast fitness does the source give for GUUCCGUUGGCGUAAUGGUAACGCGUCUCCCCCCUAAGCAGAAGACUGCGGGUUCGAGUCCCGUACCGAACG [U32C G39C G67C] here?
**A.** The yeast fitness was no more than 0.5.
